This note sets out measurements from ChEMBL document CHEMBL2169742, “Design, synthesis, and biological evaluation of novel transrepression-selective liver X receptor (LXR) ligands with 5,11-dihydro-5-methyl-11-methylene-6H-dibenz[b,e]azepin-6-one skeleton” (J Med Chem, 2012).

The source made the active and inactive calls. The rule behind the calls is not given here. Where only a bound is given, the exact number is not on record here.

Series [1] deals with Peritoneal macrophage cell. The series can be described thus: Inhibition of LPS-induced IL-6 mRNA expression in LXRalpha-deficient C57BL/6J mouse peritoneal macrophages at 10 uM incubated for 6 hrs prior to LPS-challenge measured after 18 hrs by RT-PCR analysis. In kind it is functional, cell-based. In a few lines:
(§1)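 Thioglycollate-elicited peritoneal macrophages (wild-type C57BL/6J or LXRα-null, 8–10 weeks) were plated at 4 × 10⁶/well and pretreated with compound 6 h before LPS 100 ng/mL. Cells were harvested after 18 h. il-6 and il-1β mRNA were measured by real-time quantitative PCR, normalized to GAPDH.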

A short description of series [2]: Transrepressional activity at LXR in C57BL/6J mouse peritoneal macrophages assessed as inhibition of LPS-induced IL-1beta mRNA expression at 10 uM incubated for 6 hr prior to LPS-challenge measured after 18 hrs by RT-PCR analysis. In a few lines: as §1
The subject of series [3] is Peritoneal macrophage cell. Nature of the series: Inhibition of LPS-induced IL-6 production in LXRalpha,LXRbeta-deficient C57BL/6J mouse peritoneal macrophages at 10 uM incubated for 6 hrs prior to LPS-challenge measured after 18 hrs by ELISA. In kind it is functional, cell-based. In a few lines:
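Thioglycollate-elicited peritoneal macrophages came from 8–10-week LXRα/β-null mice on C57BL/6J background, harvested 4 days post-injection. They were adhered, rested 24 h and plated at 2 × 10⁵/well, then pretreated with compound 6 h before LPS 10 ng/mL. Supernatant mIL-6 was measured by ELISA after 18 h; means ± SE of ≥3 independent measurements, ANOVA.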

Series [4] deals with T1, Oxysterols receptor LXR-alpha (Homo sapiens, UniProt Q13133).
T1 sequence (Q13133 whole entry): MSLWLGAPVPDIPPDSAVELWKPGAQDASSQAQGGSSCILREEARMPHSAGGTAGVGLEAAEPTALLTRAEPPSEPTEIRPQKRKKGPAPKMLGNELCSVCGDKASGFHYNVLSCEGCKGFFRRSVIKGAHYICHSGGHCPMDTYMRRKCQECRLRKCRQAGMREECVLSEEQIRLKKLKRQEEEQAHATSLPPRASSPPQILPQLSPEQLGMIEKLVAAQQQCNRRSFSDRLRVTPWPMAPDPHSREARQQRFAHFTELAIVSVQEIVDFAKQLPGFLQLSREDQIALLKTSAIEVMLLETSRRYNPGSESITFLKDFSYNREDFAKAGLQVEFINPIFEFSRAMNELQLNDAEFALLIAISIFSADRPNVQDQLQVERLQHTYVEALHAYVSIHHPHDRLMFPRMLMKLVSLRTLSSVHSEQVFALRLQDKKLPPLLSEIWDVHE
The series can be described thus: Transactivational antagonist activity at human LXRalpha transfected in HEK293 cells expressing CMX-Gal4N assessed as inhibition of T1317-induced luciferase activity after 16 hrs by reporter gene assay. In kind it is functional, cell-based.

Series [5] concerns the target T1, Oxysterols receptor LXR-alpha. The series can be described thus: Transactivational agonist activity at human LXRalpha transfected in HEK293 cells expressing CMX-Gal4N assessed as luciferase activity at 30 uM after 16 hrs by reporter gene assay. The class given is cell-based. As to conditions: hek293, 16 h.
The target of series [6] is T2, Retinoic acid receptor RXR-alpha (Homo sapiens) (UniProt P19793).
T2 sequence (whole entry): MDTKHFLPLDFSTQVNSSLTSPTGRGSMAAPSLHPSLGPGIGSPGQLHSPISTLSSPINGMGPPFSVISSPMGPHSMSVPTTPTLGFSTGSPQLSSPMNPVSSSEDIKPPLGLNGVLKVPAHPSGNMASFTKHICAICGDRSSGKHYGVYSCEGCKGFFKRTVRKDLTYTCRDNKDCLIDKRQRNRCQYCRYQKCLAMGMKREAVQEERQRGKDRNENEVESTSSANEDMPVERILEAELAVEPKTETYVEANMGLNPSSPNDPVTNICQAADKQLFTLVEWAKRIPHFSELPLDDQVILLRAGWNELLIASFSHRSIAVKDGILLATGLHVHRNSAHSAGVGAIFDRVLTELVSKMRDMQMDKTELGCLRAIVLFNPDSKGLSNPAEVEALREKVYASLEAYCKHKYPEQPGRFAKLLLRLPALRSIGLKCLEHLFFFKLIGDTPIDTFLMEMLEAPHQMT
The series can be described thus: Antagonist activity at human Gal4-fused RXRalpha assessed as inhibition of SR11215-induced luciferase activity at 0.1 to 10 uM by reporter gene assay. In kind it is functional.

Series [7] deals with Peritoneal macrophage cell. The series can be described thus: Inhibition of LPS-induced IL-1beta mRNA expression in LXRalpha-deficient C57BL/6J mouse peritoneal macrophages at 10 uM incubated for 6 hrs prior to LPS-challenge measured after 18 hrs by RT-PCR analysis. In kind it is functional, cell-based. In a few lines:
as §1

Series [8] deals with T3, Oxysterols receptor LXR-alpha (Homo sapiens) (UniProt Q13133).
T3 sequence (whole entry): T1 sequence (Q13133 whole entry)
Nature of the series: Transactivational antagonist activity at human LXRalpha transfected in HEK293 cells coexpressing CMX-Gal4N-SMRT assessed as SMRT recruitment after 16 hrs by reporter gene assay. The class given is functional, cell-based. In a few lines:
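Mammalian two-hybrid in HEK293 cells by calcium phosphate cotransfection: CMX-VP16N-hLXRα, Gal4N-fused SRC1, DRIP205, NCoR or SMRT (15 ng), tk-MH100×4-luc (50 ng) and CMX-β-gal (10 ng). Compound or DMSO added 8 h after transfection for 16 h. Luciferase was normalized to β-galactosidase, in triplicate.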

Series [9] has as its target T4, Bile acid receptor (Homo sapiens) (UniProt Q96RI1).
T4 sequence (whole entry): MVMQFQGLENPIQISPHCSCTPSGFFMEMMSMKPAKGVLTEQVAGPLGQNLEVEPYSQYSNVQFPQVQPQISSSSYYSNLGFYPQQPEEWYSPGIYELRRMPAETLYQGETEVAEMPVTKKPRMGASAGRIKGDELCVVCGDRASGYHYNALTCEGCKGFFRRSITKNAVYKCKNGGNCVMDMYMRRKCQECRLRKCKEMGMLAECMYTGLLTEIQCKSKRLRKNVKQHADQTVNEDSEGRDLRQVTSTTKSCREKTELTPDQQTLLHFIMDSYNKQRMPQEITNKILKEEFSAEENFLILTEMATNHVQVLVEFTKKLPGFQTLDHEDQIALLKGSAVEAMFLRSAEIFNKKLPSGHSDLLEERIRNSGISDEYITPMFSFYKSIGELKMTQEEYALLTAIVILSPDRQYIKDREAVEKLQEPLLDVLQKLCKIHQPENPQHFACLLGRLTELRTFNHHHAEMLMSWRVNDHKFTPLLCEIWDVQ
The series can be described thus: Antagonist activity at human Gal4-fused FXR assessed as inhibition of chenodeoxycholic acid-induced luciferase activity at 0.03 to 10 uM by reporter gene assay. In kind it is functional.

On to `C=C1c2ccccc2C(=O)N(C)c2ccc(CC)cc21`, for which the inhibition result in series [1], in series [3], in series [6], in [7] and in series [9] was “inactive” throughout. Besides, in [2], the inhibition entry is “Active”. In series [4], the IC50 is more than 30 µM. Further, the figures for the Activity entry in series [5] and in series [8] were “Not Active” and “Dose-dependent effect”, respectively.
